# Measured values as given in ChEMBL document CHEMBL3792290, “Part 1: Notch-sparing γ-secretase inhibitors: The identification of novel naphthyl and benzofuranyl amide analogs” (Bioorg Med Chem Lett, 2016).
# Key:
# [1] = target: T1, Gamma-secretase (Homo sapiens) (UniProt Q96BI3+Q9NZ42+Q8WW43+P49768+Q92542+P49810); assay: Inhibition of purified human gamma-secretase expressed in CHO cells assessed as suppression of amyloid beta 40 production at 100 uM using C100-Flag as substrate incubated for 4 hrs by ELISA relative to DMSO control
# [2] = Inhibition of human gamma-secretase expressed in CHO cells assessed as effect on Notch1 processing at 100 uM using N100-Flag as substrate incubated for 4 hrs by Western blot analysis relative to DMSO control; type: cell-based
# How it was run: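 Purified human γ-secretase from CHO cells stably overexpressing all four components; E. coli-expressed purified C100-Flag (APP) or N100-Flag (Notch) substrate; compounds at 100 μM final in 0.2% CHAPSO/HEPES pH 7.0 with 0.08% phosphatidylcholine, 0.02% phosphatidylethanolamine, DMSO <1% final; 37°C, 4 h; stopped with 0.5% SDS; Aβ40 by ELISA or Notch1 processing by Western blot, versus DMSO control.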
# [3] = target: Gamma-secretase; assay: Inhibition of gamma-secretase (unknown origin) assessed as suppression of amyloid beta 42 production by cell-based assay; design: species or system Homo sapiens
# [4] = Permeability of compound from apical to basolateral side; type: ADME; conditions: not told; read-out: permeability
# [5] = Metabolic stability in rat liver microsomes assessed as parent compound remaining after 60 mins; type: ADME; conditions: read-out: Stability
# [6] = Solubility of compound in PBS buffer at pH 7.4; type: physicochemical
# [7] = Lipophilicity, logD of the compound; type: physicochemical; conditions: octanol/water
# [8] = Metabolic stability in human liver microsomes assessed as parent compound remaining after 60 mins; type: ADME; conditions: read-out: Stability
# [9] = Protein binding in human plasma; type: ADME, cell-free; conditions: read-out: PPB (converted)
# [10] = target: T1, Gamma-secretase (Homo sapiens); assay: Inhibition of gamma-secretase (unknown origin) assessed as suppression of amyloid beta 42 production at 100 uM by cell-based assay
# [11] = target: Gamma-secretase; assay: Inhibition of human gamma-secretase expressed in CHO cells assessed as suppression of amyloid beta 40 production using C100-Flag as substrate incubated for 4 hrs by ELISA relative to DMSO control; type: cell-based
# How it was run: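 Enzyme from CHO cells stably overexpressing all four γ-secretase components, purified; C100-Flag substrate expressed in E. coli; reaction in 0.2% CHAPSO/HEPES pH 7.0 containing 0.08% phosphatidylcholine and 0.02% phosphatidylethanolamine, final DMSO <1%; incubated 37°C for 4 h, quenched with SDS (0.5% final); Aβ40 quantified by specific ELISA as percent of DMSO control.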
# [12] = Inhibition of gamma-secretase (unknown origin) assessed as suppression of Notch1 processing by cell-based assay; conditions: Homo sapiens
# [13] = target: Gamma-secretase; assay: Inhibition of gamma-secretase (unknown origin) assessed as suppression of amyloid beta 40 production by cell-based assay; design: species or system Homo sapiens
# [14] = target: Gamma-secretase; assay: Inhibition of human gamma-secretase expressed in CHO cells assessed as suppression of amyloid beta 42 production using C100-Flag as substrate incubated for 4 hrs by ELISA; type: cell-based
compound,measurement,setting,value
CC(C)N(Cc1ccc(F)c(F)c1)C(=O)c1ccc2ccccc2c1,inhibition,[1],34%
same,inhibition (INH),[2],Not Active
CC(C)N(Cc1ccc(Cl)c(Cl)c1)C(=O)c1ccc2ccccc2c1,inhibition,[1],58%
same,inhibition (INH),[2],Not Active
same,IC50,[3],135000 nM
CC(C)N(Cc1ccccc1)C(=O)c1ccc2ccccc2c1O,inhibition,[1],67%
same,inhibition (INH),[2],Not Active
same,IC50,[3],96000 nM
COc1cc(CN(C(=O)c2ccc3ccccc3c2)C(C)C)cc(OC)c1,inhibition,[1],35%
same,inhibition (INH),[2],Not Active
CC(C)N(Cc1ccccc1)C(=O)c1ccc2ccccc2c1,Papp A→B,[4],39.6 ×10⁻⁶ cm/s
same,remaining at 1 h,[5],1%
same,solubility,[6],63 µM
same,inhibition,[1],58%
same,inhibition (INH),[2],Not Active
same,logD,[7],4.2
same,remaining at 1 h,[8],28%
same,fraction unbound,[9],0.043
same,inhibition,[10],81%
COc1cccc2cc(C(=O)N(Cc3ccc(Cl)c(F)c3)C(C)C)oc12,inhibition,[1],23%
same,inhibition (INH),[2],Not Active
CN(Cc1ccccc1)C(=O)c1ccc2ccccc2c1,inhibition,[1],15%
CC(C)N(Cc1cc(F)cc(F)c1)C(=O)c1ccc2ccccc2c1O,inhibition,[1],27%
CC(C)N(Cc1ccc(Cl)c(Cl)c1)C(=O)c1cc2ccccc2o1,inhibition,[1],51%
same,inhibition (INH),[2],Not Active
COc1ccc(CN(C(=O)c2ccc3ccccc3c2)C(C)C)cc1,inhibition,[1],47%
same,inhibition (INH),[2],Active
CC(C)N(Cc1ccccc1)C(=O)c1cnc2cc(Cl)ccc2c1O,inhibition,[1],33%
same,inhibition (INH),[2],Not Active
CC(C)N(Cc1ccccc1)C(=O)c1ccc(C(C)(C)C)cc1,inhibition,[1],85%
same,inhibition (INH),[2],Active
CC(C)N(Cc1ccccc1)C(=O)c1cc2ccccc2o1,inhibition,[1],40%
same,inhibition (INH),[2],Not Active
CC(C)N(Cc1ccc(C#N)cc1)C(=O)c1ccc2ccccc2c1,inhibition,[1],31%
CC(C)N(Cc1ccc(N2CCCCC2)cc1)C(=O)c1ccc2ccccc2c1,inhibition,[1],38%
same,inhibition (INH),[2],Active
O=C(c1ccc2ccccc2c1)N(Cc1ccccc1)C1CC1,inhibition,[1],37%
same,inhibition (INH),[2],Not Active
CC(C)N(Cc1ccccc1)C(=O)c1cccc(Oc2ccccc2)c1,inhibition,[1],50%
same,inhibition (INH),[2],Active
COc1cccc(CN(C(=O)c2ccc3ccccc3c2)C(C)C)c1,inhibition,[1],19%
same,inhibition (INH),[2],Not Active
CC(C)N(Cc1ccc(F)c(F)c1)C(=O)c1ccc2ccccc2c1O,inhibition,[1],49%
same,inhibition (INH),[2],Not Active
COc1cccc2cc(C(=O)N(Cc3ccc(F)c(Cl)c3)C(C)C)oc12,inhibition,[1],49%
same,inhibition (INH),[2],Not Active
CC(C)N(Cc1ccc(Cl)c(Cl)c1)C(=O)c1ccc2ccccc2c1O,inhibition,[1],41%
same,inhibition (INH),[2],Not Active
same,IC50,[3],85000 nM
CC(C)N(Cc1ccccc1)C(=O)c1ccccc1,inhibition,[1],10%
CC(C)N(Cc1cc(F)cc(F)c1)C(=O)c1ccc2ccccc2c1,inhibition,[1],21%
CC(C)(C)N(Cc1ccccc1)C(=O)c1ccc2ccccc2c1,inhibition,[1],52%
same,inhibition (INH),[2],Not Active
COC(=O)c1ccc(CN(c2cc(F)ccc2F)S(=O)(=O)c2ccc(F)cc2)cc1,IC50,[11],580 nM
CC(C)N(Cc1ccccc1)C(=O)c1ccc(-c2ccccc2)cc1,inhibition,[1],27%
CCC(CC)N(Cc1ccc(C(=O)O)cc1)S(=O)(=O)c1ccc(Cl)cc1,IC50,[12],10000 nM
same,IC50,[13],120 nM
same,IC50,[3],130 nM
COc1cccc2cc(C(=O)N(Cc3ccc(Cl)c(Cl)c3)C(C)C)oc12,inhibition,[1],75%
same,inhibition (INH),[2],Not Active
same,inhibition,[10],81%
O=C(NCc1ccccc1)c1ccc2ccccc2c1,inhibition,[1],0%
CCOc1cccc2cc(C(=O)N(Cc3ccc(Cl)c(Cl)c3)C(C)C)oc12,inhibition,[1],58%
same,inhibition (INH),[2],Not Active
CC(C)N(Cc1cccc(C#N)c1)C(=O)c1ccc2ccccc2c1,inhibition,[1],31%
CC(C)N(Cc1ccccc1)C(=O)c1ccc2occc2c1,inhibition,[1],14%
COc1ccc(CN(C(=O)c2ccc3ccccc3c2O)C(C)C)cc1,inhibition,[1],33%
same,inhibition (INH),[2],Not Active
same,IC50,[3],95000 nM
Cc1c(C(=O)N(Cc2ccc(Cl)c(Cl)c2)C(C)C)oc2ccccc12,inhibition,[1],0%
O=S(=O)(c1ccc(F)cc1)N(Cc1ccccc1OC1CCOCC1)c1cc(F)ccc1F,IC50,[11],360 nM
same,IC50,[14],400 nM
same,IC50,[3],620 nM
CC(C)N(Cc1ccccc1)C(=O)c1cnc2ccccc2c1,inhibition,[1],50%
same,inhibition (INH),[2],Active
CC(C)N(Cc1ccccc1)C(=O)c1cn(C)c2ccccc12,inhibition,[1],0%
